Experimental data reported in ChEMBL document CHEMBL1124009 (J Med Chem, 1988).
Positions of bridges follow the written chain, without caps; N, C: chain ends. Non-standard residues stand in square brackets, D forms with d. Residues, ends and D or L forms follow the SMILES beside them. Tic = O=C(O)[C@@H]1Cc2ccccc2CN1; dTic = O=C(O)[C@H]1Cc2ccccc2CN1; Pen = CC(C)(S)[C@H](N)C(=O)O

How the values were obtained:
[1] = biological target: Somatostatin receptor; test: Binding affinity in competition with [125I]- CGP-23996 in somatostatin receptor binding to rat brain membrane
In short: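 Rat whole-brain membranes (adult male Sprague–Dawley) at 1.0% final tissue were incubated with 0.2 nM [125I]CGP 23,996 and analogues at 100–0.3 μM. Buffer was 50 mM Tris pH 7.4 with 2.0 mg/mL BSA, 20 μg/mL bacitracin and 5 mM MgCl2. Incubation ran 1 h at 37 °C and ended by rapid filtration through BSA-soaked GF/B filters.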

[2] = biological target: Opioid receptors; mu & delta (Rattus norvegicus) (UniProt P33533+P33535); test: Ratio of selective binding affinity of mu receptor to that of delta opioid receptor; format: protein assay
Chain of Opioid receptors; mu & delta (Rattus norvegicus) (P33533 whole entry, looked up): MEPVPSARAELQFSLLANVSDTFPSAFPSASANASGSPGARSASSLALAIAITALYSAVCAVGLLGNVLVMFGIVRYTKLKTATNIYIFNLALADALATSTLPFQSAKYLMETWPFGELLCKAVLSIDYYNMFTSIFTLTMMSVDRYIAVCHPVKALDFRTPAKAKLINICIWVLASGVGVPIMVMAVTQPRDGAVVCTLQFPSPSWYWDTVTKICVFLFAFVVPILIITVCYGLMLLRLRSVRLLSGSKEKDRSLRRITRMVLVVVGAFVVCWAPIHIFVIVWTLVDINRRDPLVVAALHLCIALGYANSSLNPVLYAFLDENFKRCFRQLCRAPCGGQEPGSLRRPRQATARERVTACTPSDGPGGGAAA
Chain of Opioid receptors; mu & delta (Rattus norvegicus) (P33535 whole entry, looked up): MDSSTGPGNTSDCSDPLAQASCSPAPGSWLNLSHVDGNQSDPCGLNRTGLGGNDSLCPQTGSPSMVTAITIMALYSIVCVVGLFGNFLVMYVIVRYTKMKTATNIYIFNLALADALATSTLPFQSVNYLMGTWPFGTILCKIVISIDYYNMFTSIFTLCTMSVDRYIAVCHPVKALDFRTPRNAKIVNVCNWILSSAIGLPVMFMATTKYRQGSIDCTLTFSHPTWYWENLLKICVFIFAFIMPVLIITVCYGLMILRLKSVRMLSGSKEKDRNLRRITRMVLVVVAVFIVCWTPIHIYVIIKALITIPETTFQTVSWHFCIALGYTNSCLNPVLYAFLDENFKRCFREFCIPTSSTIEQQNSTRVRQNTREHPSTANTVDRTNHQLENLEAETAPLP

[3] = Ratio of selective binding affinity of mu receptor to that of somatostatin receptor
[4] = biological target: Delta-type opioid receptor (Rattus norvegicus, UniProt P33533); test: Binding affinity in competition with [3H]- DPDPE in Opioid receptor delta 1 binding to rat brain membrane
Chain of Delta-type opioid receptor (P33533 whole entry): as the sequence (P33533 whole entry, looked up) above
In short: (§1)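 Brains (minus cerebellum) of male Sprague–Dawley rats (200–250 g) were homogenized, preincubated 30 min at 25 °C and centrifuged twice at 43000g. Homogenate at 0.5% final was incubated with 0.5 nM [3H]CTOP (μ) or 1.0 nM [3H]DPDPE (δ) in 50 mM Tris-HCl pH 7.4 with 5 mM MgCl2, BSA 1 mg/mL and 100 μM PMSF, 120 min at 25 °C, in duplicate. Nonspecific binding was taken with 1 μM naloxone; bound label was filtered and scintillation counted; curves were fit by nonlinear least squares.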

[5] = biological target: Mu-type opioid receptor (Rattus norvegicus, UniProt P33535); test: Binding affinity in competition with [3H]- CTOP in Opioid receptor mu 1 binding to rat brain membrane; in short: as §1
Chain of Mu-type opioid receptor (P33535 whole entry): as the sequence (P33535 whole entry, looked up) above

[6] = organism: Cavia porcellus; test: Negative logarithm of antagonist concentration that requires doubling of agonist concentration to induce original agonist response; settings: read-out: pA2 (converted)
[7] = biological target: Mu-type opioid receptor (Rattus norvegicus) (UniProt P33535); test: Binding affinity of compound in competition with [3H]- CTOP in Opioid receptor mu 1 binding to rat brain membrane at 10000 nM
Chain of Mu-type opioid receptor (Rattus norvegicus) (P33535 whole entry): as the sequence (P33535 whole entry, looked up) above

[8] = biological target: Mu-type opioid receptor (Rattus norvegicus) (UniProt P33535); test: Percentage inhibition in competition with [3H]- CTOP in Opioid receptor mu 1 binding to rat brain membrane at 10000 nM
[9] = organism: Cavia porcellus; test: Intrinsic agonist activity in guinea Pig Ileum (GPI) was determined; format: functional; settings: filed as agonist
In short: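 Longitudinal muscle–myenteric plexus strips of ileum from male Hartley guinea pigs (200–500 g) sat in Krebs–bicarbonate at 37 °C under 95% O2/5% CO2 at 1 g tension. Strips were field-stimulated at 0.1 Hz with 0.4-ms supramaximal pulses, and isometric twitches were recorded. Agonist action was taken as twitch inhibition. pA2 came from PL017 (μ agonist) dose–response curves without and with several antagonist concentrations.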

Row | SMILES | Ratio [2] | Ratio [3] | Kb [6] | also measured
1 | C[C@@H](O)[C@H](NC(=O)[C@H]1NC(=O)[C@H]([C@@H](C)O)NC(=O)[C@H](CCCCN)NC(=O)[C@H](Cc2c[nH]c3ccccc23)NC(=O)[C@H](Cc2ccc(O)cc2)NC(=O)[C@@H](NC(=O)[C@@H](N)Cc2ccccc2)CSSC1(C)C)C(N)=O | 312 | 395 |  | IC50 [1]: 1462 nM
2 | C[C@@H](O)[C@@H]1NC(=O)[C@H](CCCCN)NC(=O)C(Cc2c[nH]c3ccccc23)NC(=O)[C@H](Cc2ccc(O)cc2)NC(=O)[C@@H](NC(=O)[C@H](N)Cc2ccccc2)CSSC(C)(C)[C@@H](C(=O)N[C@@H](CO)C(N)=O)NC1=O (stereo in doubt) |  |  | 575 nM | IC50 [4]: > 10000 nM; IC50 [5]: 20 nM
3 | CC(C)[C@H](NC(=O)[C@H]1NC(=O)[C@H]([C@@H](C)O)NC(=O)[C@H](CCCCN)NC(=O)[C@H](Cc2c[nH]c3ccccc23)NC(=O)[C@H](Cc2ccc(O)cc2)NC(=O)[C@@H](NC(=O)[C@H]2Cc3ccccc3CN2)CSSC1(C)C)C(N)=O | 46 | 43 |  | IC50 [1]: 1992 nM
4 | C[C@@H](O)[C@H](NC(=O)[C@@H]1NC(=O)[C@H](CCCCN)NC(=O)C(Cc2c[nH]c3ccccc23)NC(=O)[C@H](Cc2ccc(O)cc2)NC(=O)[C@@H](NC(=O)[C@@H](N)Cc2ccccc2)CSSC1(C)C)C(N)=O (stereo in doubt) |  |  |  | inhibition [7]: 18%
5 | C[C@@H](O)[C@@H]1NC(=O)[C@H](CCCN)NC(=O)C(Cc2c[nH]c3ccccc23)NC(=O)[C@H](Cc2ccc(O)cc2)NC(=O)[C@@H](NC(=O)[C@H](N)Cc2ccccc2)CSSC(C)(C)[C@@H](C(N)=O)NC1=O (stereo in doubt) | > 53 | 253 |  | 
6 | C[C@@H](O)[C@H](NC(=O)[C@H]1NC(=O)[C@H](CCCCN)NC(=O)C(Cc2c[nH]c3ccccc23)NC(=O)[C@@H](Cc2ccc(O)cc2)NC(=O)[C@@H](NC(=O)[C@H]2Cc3ccccc3CN2)CSSC1(C)C)C(N)=O (stereo in doubt) | > 1 | 1.5 |  | 
7 | C[C@@H](O)[C@@H]1NC(=O)[C@H](CCCCN)NC(=O)C(Cc2c[nH]c3ccccc23)NC(=O)[C@H](Cc2ccc(O)cc2)NC(=O)[C@@H](NC(=O)[C@H](N)Cc2ccccc2)CSSC(C)(C)[C@@H](C(=O)N[C@@H](CC(N)=O)C(N)=O)NC1=O (stereo in doubt) | > 77 | 6.3 |  | 
8 | C[C@@H](O)[C@H](NC(=O)[C@H]1NC(=O)[C@H]([C@@H](C)O)NC(=O)[C@H](CCCN)NC(=O)C(Cc2c[nH]c3ccccc23)NC(=O)[C@@H](Cc2ccc(O)cc2)NC(=O)[C@@H](NC(=O)[C@H]2Cc3ccccc3CN2C(=O)CN)CSSC1(C)C)C(N)=O (stereo in doubt) | 19 | 70 |  | 
9 | C[C@@H](O)[C@@H]1NC(=O)[C@H](CCCCN)NC(=O)C(Cc2c[nH]c3ccccc23)NC(=O)[C@H](Cc2ccc(O)cc2)NC(=O)[C@@H](NC(=O)[C@H](N)Cc2ccccc2)CSSC(C)(C)[C@@H](C(N)=O)NC1=O (stereo in doubt) | > 87 | 17 |  | 
10 | C[C@@H](O)[C@H](NC(=O)[C@H]1NC(=O)[C@H]([C@@H](C)O)NC(=O)[C@H](CCCN=C(N)N)NC(=O)[C@@H](Cc2c[nH]c3ccccc23)NC(=O)[C@H](Cc2ccc(O)cc2)NC(=O)[C@@H](NC(=O)[C@H]2Cc3ccccc3CN2)CSSC1(C)C)C(N)=O (H-[dTic]CY[dW]RT[Pen]T-NH2; disulfide 2-7) |  |  | 2.04 nM | IC50 [4]: 1270 nM; IC50 [5]: 1.2 nM
11 | CC(C)[C@H](NC(=O)[C@H]1NC(=O)[C@H]([C@@H](C)O)NC(=O)[C@H](CCCCN)NC(=O)[C@@H](Cc2c[nH]c3ccccc23)NC(=O)[C@H](Cc2ccc(O)cc2)NC(=O)[C@@H](NC(=O)[C@H]2Cc3ccccc3CN2)CSSC1(C)C)C(N)=O |  |  | 257 nM | IC50 [4]: 2120 nM; IC50 [5]: 46 nM
12 | C[C@@H](O)[C@@H]1NC(=O)[C@H](CCCCN)NC(=O)C(Cc2c[nH]c3ccccc23)NC(=O)[C@H](Cc2ccc(O)cc2)NC(=O)[C@@H](NC(=O)[C@H]2Cc3ccccc3CN2)CSSC(C)(C)[C@@H](C(=O)N[C@@H](CO)C(N)=O)NC1=O (stereo in doubt) | 491 | 192 |  | 
13 | CN[C@H](Cc1ccccc1)C(=O)N[C@H]1CSSC(C)(C)[C@@H](C(=O)N[C@H](C(N)=O)[C@@H](C)O)NC(=O)[C@H]([C@@H](C)O)NC(=O)[C@H](CCCN)NC(=O)C(Cc2c[nH]c3ccccc23)NC(=O)[C@H](Cc2ccc(O)cc2)NC1=O (stereo in doubt) | > 35 | 28 |  | 
14 | C[C@@H](O)[C@H](NC(=O)[C@H]1NC(=O)[C@H]([C@@H](C)O)NC(=O)[C@H](CCCCN)NC(=O)C(Cc2c[nH]c3ccccc23)NC(=O)[C@@H](Cc2ccc(O)cc2)NC(=O)[C@@H](NC(=O)[C@H]2Cc3ccccc3CN2)CSSC1(C)C)C(N)=O (stereo in doubt) |  |  | 7.94 nM | IC50 [4]: 9320 nM; IC50 [5]: 1.2 nM
15 | C[C@@H](O)[C@H](NC(=O)[C@H]1NC(=O)[C@H]([C@@H](C)O)NC(=O)[C@H](CCCCN)NC(=O)[C@@H](Cc2c[nH]c3ccccc23)NC(=O)[C@H](Cc2ccc(O)cc2)NC(=O)[C@@H](NC(=O)[C@H](N)Cc2ccccc2)CSSC1(C)C)C(N)=O |  |  | 79.4 nM | IC50 [4]: 1150 nM
16 | C[C@@H](O)[C@H](NC(=O)[C@H]1NC(=O)[C@H]([C@@H](C)O)NC(=O)[C@H](CCCN=C(N)N)NC(=O)[C@H](Cc2c[nH]c3ccccc23)NC(=O)[C@H](Cc2ccc(O)cc2)NC(=O)[C@@H](NC(=O)[C@@H]2Cc3ccccc3CN2)CSSC1(C)C)C(N)=O (H-[Tic]CYWRT[Pen]T-NH2; disulfide 2-7) | 1060 | 28600 |  | IC50 [1]: 34336 nM
17 | C[C@@H](O)[C@H](NC(=O)[C@H]1NC(=O)[C@H]([C@@H](C)O)NC(=O)[C@H](CCCN)NC(=O)[C@@H](Cc2c[nH]c3ccccc23)NC(=O)[C@H](Cc2ccc(O)cc2)NC(=O)[C@@H](NC(=O)[C@H]2Cc3ccccc3CN2)CSSC1(C)C)C(N)=O |  |  | 41.7 nM | IC50 [4]: 16000 nM; IC50 [5]: 1.4 nM
18 | C[C@@H](O)[C@H](NC(=O)[C@H]1NC(=O)[C@H](CC(N)=O)NC(=O)[C@H](Cc2ccc(O)cc2)NC(=O)[C@@H](NC(=O)[C@@H](N)Cc2ccccc2)CSSC1(C)C)C(N)=O |  |  |  | inhibition [8]: 17%; IC50 [1]: > 100000 nM
19 | C[C@@H](O)[C@H](NC(=O)[C@H]1NC(=O)[C@H]([C@@H](C)O)NC(=O)[C@H](CCCNC(=N)N)NC(=O)[C@@H](Cc2c[nH]c3ccccc23)NC(=O)[C@H](Cc2ccc(O)cc2)NC(=O)[C@@H](NC(=O)[C@H](N)Cc2ccccc2)CSSC1(C)C)C(N)=O | 2530 | 4020 | 75.9 nM | IC50 [1]: 8452 nM
20 | C[C@@H](O)[C@H](NC(=O)[C@H]1NC(=O)[C@H]([C@@H](C)O)NC(=O)[C@H](CCCCN)NC(=O)C(Cc2c[nH]c3ccccc23)NC(=O)[C@H](Cc2ccc(O)cc2)NC(=O)[C@@H](NC(=O)C(N)Cc2c[nH]c3ccccc23)CSSC1(C)C)C(N)=O (stereo in doubt) | > 1590 | 254 |  | Activity [9]: Agonist
21 | C[C@@H](O)[C@H](NC(=O)[C@H]1NC(=O)[C@H](CC(N)=O)NC(=O)[C@H](Cc2ccccc2)NC(=O)[C@@H](NC(=O)[C@@H](N)Cc2ccc(O)cc2)CSSC1(C)C)C(N)=O | > 1.3 | > 1.3 |  | IC50 [1]: >= 10000 nM
